The source made the active and inactive calls. The rule behind the calls is not given here.

Three compounds from ChEMBL document CHEMBL4619820, “Development of Novel AKR1C3 Inhibitors as New Potential Treatment for Castration-Resistant Prostate Cancer” (J Med Chem, 2020) can be followed below.

Data set [1] concerns CWR22R. The data set is described as follows: Antitumor activity against human 22Rv1 cells xenografted in Balb/c nu/nu athymic mouse assessed as reduction in tumor volume at 100 mg/kg, ip dosed twice per week for 6 weeks. The class given is functional, organism-based. In outline:
(§1)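 22Rv1 xenograft mice dosed intraperitoneally with vehicle (control, n=15), 50 mg/kg (n=10) or 100 mg/kg (n=10); tumor size followed over time; body weights recorded.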

Data set [2] relates to CWR22R. The data set is described as follows: Antitumor activity against human 22Rv1 cells xenografted in Balb/c nu/nu athymic mouse assessed as increase in necrotic region in tumor tissue at 100 mg/kg, ip dosed twice per week for 6 weeks by H and E staining dependent light microscopy based histopathological analysis. It counts as functional, organism-based. In outline: (§2)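 Tumor tissue, plus liver, kidney and lung, from xenografted mice given ip 50 or 100 mg/kg; sections stained with hematoxylin and eosin and examined at ×40 for necrotic areas.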
On the technique in general: In xenograft studies the graft and the host belong to different species.

Data set [3] can be described thus: Toxicity in Balb/c nu/nu athymic mouse xenografted with human 22Rv1 cells assessed as effect on lung histology at 100 mg/kg, ip dosed twice per week for 6 weeks by H and E staining dependent light microscopy based histopathological analysis. The following applies: in vivo, 1008 h. It counts as organism-based, CWR22R. In outline: (§3)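 Mice carrying 22Rv1 xenografts were dosed intraperitoneally, with vehicle controls n=15 and treated groups n=10. Tissue sections of kidney, liver and lung were stained with hematoxylin and eosin and examined by light microscopy at ×40 magnification for histopathological changes.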

Data set [4] is described as follows: Toxicity in Balb/c nu/nu athymic mouse xenografted with human 22Rv1 cells assessed as effect on liver histology at 100 mg/kg, ip dosed twice per week for 6 weeks by H and E staining dependent light microscopy based histopathological analysis. It counts as organism-based, CWR22R. The following applies: in vivo, 1008 h. In short, it runs like this:
as §3

The nature of data set [5]: Toxicity in Balb/c nu/nu athymic mouse xenografted with human 22Rv1 cells assessed as effect on kidney histology at 100 mg/kg, ip dosed twice per week for 6 weeks by H and E staining dependent light microscopy based histopathological analysis. The class given is organism-based, CWR22R. To be noted: in vivo, 1008 h. In short, it runs like this:
as §3

A short description of data set [6]: Toxicity in Balb/c nu/nu athymic mouse xenografted with human 22Rv1 cells assessed as effect on body weight at 100 mg/kg, ip dosed twice per week for 6 weeks […]. To be noted: in vivo, 1008 h. It counts as organism-based, CWR22R. In outline: (§4)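 Mice carrying 22Rv1 xenografts received intraperitoneal injections. The vehicle control group had n=15 and each treated dose group had n=10. Average body weights were compared between treated and vehicle-control mice.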

The test system of data set [7] is CWR22R. The data set is described as follows: Inhibition of pregnenolone-induced cell proliferation of human 22Rv1 cells at 10 to 20 uM pre-incubated for 2 hrs before pregnenolone stimulation for 72 hrs by alamar blue assay. The class given is functional, cell-based. In outline: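 22Rv1 cells (AKR1C3- and AR-expressing) pretreated 2 h with agents, then cultured 72 h with 20 nM pregnenolone; viable cell number given as percent of pregnenolone-free control.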

Data set [8] concerns CWR22R. Put plainly: Inhibition of pregnenolone-induced cell cell cycle changes in human 22Rv1 cells assessed as reduction in S phase accumulation at 10 uM pre-incubated for 2 hrs before pregnenolone stimulation for 24 hrs by propidium iodide staining based flow cytometry. It counts as functional. In outline:
(§5)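 Cell cycle in 22Rv1: 2 h pretreatment with or without 10 μM inhibitor, then 24 h with 20 nM pregnenolone; G0/G1, S and G2/M fractions determined by flow cytometry.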
For orientation: A flow cytometer gives signals particle by particle.

Data set [9] concerns CWR22R. Put plainly: Inhibition of pregnenolone-induced cell cell cycle changes in human 22Rv1 cells assessed as increase in G0/GG1 phase accumulation at 10 uM pre-incubated for 2 hrs before pregnenolone stimulation for 24 hrs by propidium iodide staining based flow cytometry. It counts as functional. In outline: as §5
Data set [10] concerns the target T1, Aldo-keto reductase family 1 member C3 (Homo sapiens) (UniProt P42330).
T1 sequence (whole entry): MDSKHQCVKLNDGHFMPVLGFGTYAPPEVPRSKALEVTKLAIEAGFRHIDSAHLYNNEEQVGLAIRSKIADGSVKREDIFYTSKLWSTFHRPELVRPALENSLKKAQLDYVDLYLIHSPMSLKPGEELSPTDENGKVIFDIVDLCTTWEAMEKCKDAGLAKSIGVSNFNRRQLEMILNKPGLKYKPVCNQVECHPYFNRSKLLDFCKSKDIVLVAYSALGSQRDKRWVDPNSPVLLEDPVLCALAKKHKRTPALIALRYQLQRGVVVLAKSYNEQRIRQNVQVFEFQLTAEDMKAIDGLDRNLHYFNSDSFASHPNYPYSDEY
Put plainly: Inhibition of AKR1C3 in human 22Rv1 cells assessed as as reduction in finasteride-induced metabolism of 4AD into testosterone at 10 to 20 uM pre-incubated for 2 hrs in presence of finasteride before 4AD addition for 24 hrs by EIA. It counts as cell-based. The following applies: CWR22R. In outline:
(§6)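 22Rv1 cells pretreated 2 h with or without 2 μM finasteride and/or inhibitor, then cultured 24 h with 100 nM 4AD; testosterone in cell extracts quantified by EIA and expressed as percent of finasteride-free control.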

Data set [11] concerns CWR22R. Put plainly: Effect on steroid 5alpha-reductase in human 22Rv1 cells assessed as effect on metabolism of 4AD into testosterone at 10 to 20 uM pre-incubated for 2 hrs before 4AD addition for 24 hrs by EIA. It counts as cell-based. In outline:
as §6

Data set [12] has as its system CWR22R. The data set is described as follows: Antitumor activity against human 22Rv1 cells xenografted in Balb/c nu/nu athymic mouse assessed as reduction in tumor volume at 50 mg/kg, ip dosed twice per week for 6 weeks. The class given is functional, organism-based. In short, it runs like this: as §1
Data set [13] deals with CWR22R. The data set is described as follows: Antitumor activity against human 22Rv1 cells xenografted in Balb/c nu/nu athymic mouse assessed as increase in necrotic region in tumor tissue at 50 mg/kg, ip dosed twice per week for 6 weeks by H and E staining dependent light microscopy based histopathological analysis. The class given is functional, organism-based. In outline:
as §2

A short description of data set [14]: Toxicity in Balb/c nu/nu athymic mouse xenografted with human 22Rv1 cells assessed as effect on lung histology at 50 mg/kg, ip dosed twice per week for 6 weeks by H and E staining dependent light microscopy based histopathological analysis. It counts as organism-based, CWR22R. The following applies: in vivo, 1008 h. In short, it runs like this:
as §3

A short description of data set [15]: Toxicity in Balb/c nu/nu athymic mouse xenografted with human 22Rv1 cells assessed as effect on liver histology at 50 mg/kg, ip dosed twice per week for 6 weeks by H and E staining dependent light microscopy based histopathological analysis. It counts as organism-based, CWR22R. To be noted: in vivo, 1008 h. In short, it runs like this:
as §3

The nature of data set [16]: Toxicity in Balb/c nu/nu athymic mouse xenografted with human 22Rv1 cells assessed as effect on kidney histology at 50 mg/kg, ip dosed twice per week for 6 weeks by H and E staining dependent light microscopy based histopathological analysis. It counts as organism-based, CWR22R. The following applies: in vivo, 1008 h. In outline:
as §3

Data set [17] is described as follows: Toxicity in Balb/c nu/nu athymic mouse xenografted with human 22Rv1 cells assessed as effect on body weight at 50 mg/kg, ip dosed twice per week for 6 weeks by H and E staining dependent light microscopy based histopathological analysis. The class given is organism-based, CWR22R. The following applies: in vivo, 1008 h. In outline:
as §4

Data set [18] concerns the target T1, Aldo-keto reductase family 1 member C3 (Homo sapiens). The data set is described as follows: Inhibition of AKR1C3 in human 22Rv1 cells assessed as potentiation of abiraterone-induced apoptosis by measuring reduction in BCl2 level at 10 uM pre-incubated for 2 hrs before addition of pregnenolone for 24 hrs by Western blot analysis. The class given is cell-based. The following applies: CWR22R. Background: Immunoblotting shows a protein as a band on a membrane.

Data set [19] has the same target. The data set is described as follows: Inhibition of AKR1C3 in human 22Rv1 cells assessed as potentiation of abiraterone-induced apoptosis by measuring increase in cleaved PARP level at 10 uM pre-incubated for 2 hrs before addition of pregnenolone for 24 hrs by Western blot analysis. The class given is cell-based. The following applies: CWR22R.
Data set [20] shares this target. Put plainly: Inhibition of AKR1C3 in human 22Rv1 cells assessed as induction of ROS generation at 10 uM by DCFH-DA dye based flow cytometric analysis. The class given is cell-based. The following applies: CWR22R. In outline: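 22Rv1 cells exposed 3 h to 10 μM inhibitor and/or abiraterone, or 50 μM enzalutamide; intracellular ROS by flow cytometry as DCF-positive cells, percent of vehicle control.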

In the case of `CCc1cccc(NC(=O)c2cc3cccc(O)c3oc2=N)c1`, the result with CWR22R [1] and in the data set with CWR22R [2] was Active. In addition, the Activity result in data set [3], in data set [4], in data set [5] and in data set [6] was “Non-Toxic” throughout.
`Cc1ccc(NC(=O)c2cc3cccc(O)c3oc2=N)cc1`: the inhibition entry (in the data set on CWR22R [7]; with CWR22R [8]; with CWR22R [9]; in data set [10]; in data set [18]; in data set [19]) was “Active” throughout. For the same compound, in data set [20], the inhibition result was “Active”. For the same compound, in the data set on CWR22R [11], the result was inactive. The outcome in the data set on CWR22R [12] and in the data set on CWR22R [13] was Active. Moreover, the Activity result in data set [14], in data set [15], in [16] and in [17] was “Non-Toxic” throughout.
For `N=c1oc2c(O)cccc2cc1C(=O)Nc1ccc(F)cc1`, the inhibition result (with CWR22R [7]; in the data set with CWR22R [8]; in the data set on CWR22R [9]; in [10]; in data set [18]; in data set [19]) was “Active” in each case. Also, in data set [20], the inhibition result was “Active”. In addition, the outcome with CWR22R [11] was inactive.
